Activity calls are given as the source filed them. The rule behind the calls is not given here.
Tests used:
HT-1080 [1] = test: Induction of apoptosis in human HT1080 cells expressing beclin 1 siRNA assessed as increase in FADD protein expression at 10 uM after 24 hrs by Western blotting analysis relative to control; assay type: functional, cell-based
Procedure, shortened: (§1)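 5 × 10^5 HT1080 cells transfected with beclin 1 or nonspecific siRNA using TranSmarter for 7 h at 37 °C, then kept 24 h in normal medium. Treated with 10 μM for 24 h and lysed. Proteins assessed by Western blot with β-actin normalization and compared with nonspecific-siRNA groups.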

HT-1080 [2] = test: Induction of apoptosis in human HT1080 cells assessed as accumulation in subG1 phase at 10 uM after 24 hrs by propidium iodide staining-based FACS flow cytometric analysis (reference value: 0.32%); assay type: functional
HT-1080 [3] = test: Induction of apoptosis in human HT1080 cells assessed as increase in PARP cleavage at 10 uM pretreated with 3MA for 1 hr prior to compound addition measured after 24 hrs by Western blotting analysis; assay type: functional, cell-based
Procedure, shortened: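 HT1080 cells pretreated 1 h with 1 mM 3MA or 1 nM rapamycin, then co-incubated with 10 μM for 24 h. Adherent and floating cells lysed in Hepes pH 7.4/Triton buffer. 12% SDS-PAGE, nitrocellulose, antibodies against Fas, FADD, caspase-8, caspase-3, PARP and ICAD, ECL detection. Densities normalized to β-actin; n = 3.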

HT-1080 [4] = test: Induction of autophagy in human HT1080 cells assessed as increase in autophagy ratio at 10 uM pretreated with rapamycin for 1 hr prior to compound addition measured after 24 hrs by MDC staining-based FACS flow cytometric analysis; assay type: functional, cell-based
Procedure, shortened: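 HT1080 cells seeded at 3 × 10^5 per flask and grown 24 h. Pretreated 1 h with 1 mM 3MA or 1 nM rapamycin, then 10 μM for 24 h. Collected cells stained with 0.05 mM MDC at 37 °C for 1 h. MDC-positive ratio measured by flow cytometry, n = 3, mean ± SD.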

PBMC = test: Cytotoxicity against human PBMC at 10 to 80 uM after 24 to 48 hrs by MTT assay; assay type: cell-based
Procedure, shortened: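 PBMC from fresh blood of three healthy male donors. Blood diluted 1:3 in PBS, layered on Ficoll-Hypaque (1.077 g/mL), spun 900g 30 min. Band washed 400g 10 min, cells resuspended in complete RPMI-1640 in 96-well plates. Treated with 0, 10, 20, 40 or 80 μM for 24 and 48 h, then MTT. Means ± SD of three independent experiments.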

HT-1080 [5] = test: Cytotoxicity against human HT1080 cells assessed as growth inhibition at 10 uM pretreated with 3MA for 1 hr prior to compound addition measured after 24 hrs by MTT assay; assay type: functional, cell-based
Procedure, shortened: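 HT1080 seeded 0.8 × 10^4 cells/well. MTT 2 h at 37 °C, formazan in DMSO, A492 read. Inhibition % calculated against untreated and blank wells.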

HT-1080 [6] = test: Induction of apoptosis in human HT1080 cells expressing beclin 1 siRNA assessed as reversal of beclin 1 upregulation at 10 uM after 24 hrs by Western blotting analysis relative to control; assay type: functional, cell-based
Procedure, shortened: (§2)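 Beclin 1 or nonspecific siRNA transfected into HT1080 cells (5 × 10^5 seeded a day earlier; transfection mixture for 7 h at 37 °C, then normal medium, 24 h before harvest). Cells then got 10 μM for 24 h. Adherent plus floating cells lysed in Hepes pH 7.4/Triton buffer at 4 °C for 60 min. Equal protein on 12% SDS-PAGE, nitrocellulose, ECL. Bands normalized to β-actin, n = 3.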

HT-1080 [7] = test: Induction of autophagy in human HT1080 cells assessed as increase in autophagolysosomes at 10 uM after 24 hrs by MDC staining-based fluorescence microscopic analysis (reference value: 2.65 +/- 0.12%); assay type: functional
Procedure, shortened: (§3)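 HT1080 cells at 2 × 10^4 per well, cultured 24 h, then given 10 μM for 24 h. Stained with 0.05 mM MDC at 37 °C for 1 h. Autophagolysosomes viewed by fluorescence microscopy at 200×.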

HT-1080 [8] = test: Induction of apoptosis in human HT1080 cells assessed as increase in apoptotic ratio at 10 uM pretreated with 3MA for 1 hr prior to compound addition measured after 24 hrs by propidium iodide staining-based FACS flow cytometric analysis; assay type: functional, cell-based
HT-1080 [9] = test: Induction of autophagy in human HT1080 cells assessed as increase in autophagolysosomes at 10 uM by MDC staining-based fluorescence microscopic analysis; assay type: functional, cell-based; procedure, shortened: as §3
HT-1080 [10] = test: Induction of autophagy in human HT1080 cells assessed as conversion from LC31to LC32 at 10 uM by Western blotting analysis; assay type: functional, cell-based; conditions: TDE = time-dependent effect
Procedure, shortened: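 HT1080 cells exposed to 10 μM for 6, 12, 18 and 24 h, then lysed in Hepes pH 7.4/Triton buffer at 4 °C for 60 min. Equal protein run on 12% SDS-PAGE, blotted to nitrocellulose, probed for beclin 1 and LC3, ECL detection. Densities taken relative to β-actin, n = 3.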

U-937 = test: Cytotoxicity against human U937 cells assessed as growth inhibition after 24 hrs by MTT assay; assay type: functional, cell-based
Procedure, shortened: (§4)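 Seeded 0.8 × 10^4 cells/well, cultured 24 h, then exposed to 0, 10, 20, 40 or 80 μM for 24 h (DMSO <0.05%) in RPMI 1640 or MEM with 10% FBS. Adherent lines rinsed with PBS, given MTT 2 h at 37 °C. Suspension lines (U937, HL60) given MTT 2 h, then centrifuged. Formazan dissolved in DMSO, A492 read. Inhibition % = (control − sample)/(control − blank) × 100.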

A-431 = test: Cytotoxicity against human A431 cells assessed as growth inhibition after 24 hrs by MTT assay; assay type: functional, cell-based; procedure, shortened: as §4
HT-1080 [11] = test: Induction of apoptosis in human HT1080 cells assessed as change in BCL2 expression at 10 uM after 6 to 24 hrs by Western blotting analysis; assay type: functional, cell-based
Procedure, shortened: (§5)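 HT1080 cells treated with 10 μM for 6, 12, 18 and 24 h. Adherent and floating cells lysed 60 min at 4 °C in Hepes pH 7.4/1% Triton X-100 buffer with phosphatase and protease inhibitors. Equal protein run on 12% SDS-PAGE, transferred to nitrocellulose, probed with specific antibodies, HRP/ECL detection. Band density normalized to β-actin; n = 3.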

MCF7 = test: Cytotoxicity against human MCF7 cells assessed as growth inhibition after 24 hrs by MTT assay; assay type: functional, cell-based; procedure, shortened: as §4
HT-1080 [12] = test: Induction of apoptosis in human HT1080 cells expressing beclin 1 siRNA assessed as suppression of LC31to LC32 conversion at 10 uM after 24 hrs by Western blotting analysis relative to control; assay type: functional, cell-based; procedure, shortened: as §2
HT-1080 [13] = test: Induction of apoptosis in human HT1080 cells assessed as appearance of granular apoptotic bodies at 10 uM after 24 hrs by acridine orange staining-based fluorescence microscopic analysis; assay type: functional, cell-based
Procedure, shortened: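 HT1080 cells, 2 × 10^4/well, cultured 24 h, then exposed to 10 μM for 24 h. Stained with acridine orange 20 μg/mL for 15 min in the dark and examined by fluorescence microscopy at 200×.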

HT-1080 [14] = test: Induction of apoptosis in human HT1080 cells expressing beclin 1 siRNA assessed as ICAD downregulation at 10 uM after 24 hrs by Western blotting relative to control; assay type: functional, cell-based; procedure, shortened: as §1
HT-1080 [15] = test: Induction of apoptosis in human HT1080 cells assessed as PARP cleavage at 10 uM after 6 to 24 hrs by Western blotting analysis; assay type: functional, cell-based; procedure, shortened: as §5

SMILES: C=C1C(=O)O[C@@H]2C[C@@]1(C)[C@@H]1C(=O)[C@]3(O)O[C@]14[C@@]2(C)OC(=O)[C@@]4(O)CC[C@H]1[C@H]3[C@H](O)C=C2CC=CC(=O)[C@@]21C [PHYSALIN A]
- Activity (HT-1080 [1]): Active
- Activity (HT-1080 [2]): 27.79%
- Activity (HT-1080 [3]): Active
- Activity (HT-1080 [4]): Active
- Activity (PBMC): Non-toxic
- growth inhibition (GI) (HT-1080 [5]): Active
- Activity (HT-1080 [6]): Active
- Activity (HT-1080 [7]): 26.7%
- Activity (HT-1080 [8]): Active
- Activity (HT-1080 [9]): Active
- Activity (HT-1080 [10]): tde
- growth inhibition (GI) (U-937): Dose-dependent effect
- growth inhibition (GI) (A-431): Dose-dependent effect
- Activity (HT-1080 [11]): inactive
- growth inhibition (GI) (MCF7): Dose-dependent effect
- Activity (HT-1080 [12]): Active
- Activity (HT-1080 [13]): Active
- Activity (HT-1080 [14]): Active
- Activity (HT-1080 [15]): Active
